In brackets after ≈: the same amount, converted by molar mass. A value given as a limit tells only on which side of the number the result lay.

Common to all, as to type: functional
For assay [1], the system named is Staphylococcus aureus. As to the kind of experiment: Antibacterial activity against methicillin-sensitive Staphylococcus aureus after 24 hrs by NCCLS method. The gist of the method: (§1)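 Broth microdilution in Mueller-Hinton broth. Stocks at 1280 µg/mL in aqueous 10-20% DMSO were diluted to 128 µg/mL, then serially 2-fold diluted giving final concentrations of 64 down to 0.125 µg/mL. Overnight MHB cultures were diluted to 10^6~10^7 CFU/mL, and 100 µL was added per well. Plates ran 24 h at 37°C. MIC was read from OD against an MHB blank, in triplicate.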

For assay [2], the system named is Staphylococcus aureus. Nature of the assay: Antibacterial activity against methicillin-resistant Staphylococcus aureus after 24 hrs by NCCLS method. The gist of the method: (§2)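 Broth microdilution in Mueller-Hinton broth. Stocks at 1280 µg/mL in aqueous 10-20% DMSO, diluted to 128 µg/mL, then 2-fold serially to final 64 down to 0.125 µg/mL. Overnight MHB cultures diluted to 10^6~10^7 CFU/mL and added 1:1 to compound. Incubated 24 h at 37°C. MIC read from OD against MHB blank. Three parallels per concentration.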

Assay [3] relates to Staphylococcus epidermidis. As to the kind of experiment: Antibacterial activity against methicillin-sensitive Staphylococcus epidermidis after 24 hrs by NCCLS method. In outline:
as §2

Assay [4] concerns Staphylococcus epidermidis. As to the kind of experiment: Antibacterial activity against methicillin-resistant Staphylococcus epidermidis after 24 hrs by NCCLS method. In outline:
as §2

The next assay concerns Enterococcus faecium. Nature of the assay: Antibacterial activity against Enterococcus faecium after 24 hrs by NCCLS method. The gist of the method: as §1
The test system of the next assay is Enterococcus faecalis. Nature of the assay: Antibacterial activity against Enterococcus faecalis after 24 hrs by NCCLS method. In outline:
as §1

For another assay, the system named is Escherichia coli. Nature of the assay: Antibacterial activity against Escherichia coli ATCC 11775 after 24 hrs by NCCLS method. Particulars: DSM 30083 = JCM 1649 = ATCC 11775, 24 h. In outline: as §1
For a further assay, the system named is Pasteurella multocida. As to the kind of experiment: Antibacterial activity against Pasteurella multocida after 24 hrs by NCCLS method. In outline:
as §1

Assay [5] relates to Staphylococcus aureus. Nature of the assay: Antibacterial activity against methicillin-resistant Staphylococcus aureus clinical isolates infected in ip dosed mouse assessed as reduction in bacterial infection administered 1 hr after infection and measured after 7 days. In outline: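 Kunming mice, half male and half female, 19-23 g, 10 per group. Infected i.p. with 0.5 mL clinical MRSA isolate suspension (~10^7 CFU/mL). Single i.p. dose 1 h post-infection, five dose levels between 7.0 and 50.0 mg/kg depending on compound. Vehicle was DMSO:Tween-80:water 1:1:8, or water for valnemulin. ED50 by Probit analysis from survival after 7 days; 95% confidence ranges.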

For `C=C[C@]1(C)C[C@@H](OC(=O)CSc2nc(NC(=O)CN3CCCCC3)c3cc[nH]c3n2)[C@]2(C)[C@H](C)CC[C@]3(CCC(=O)[C@H]32)[C@@H](C)[C@@H]1O`, the minimal inhibitory concentration (MIC) against Staphylococcus aureus [1] is 0.0625 µg/mL (≈ 0.0959 µM); in the assay on Staphylococcus aureus [2] it was 0.125 µg/mL (≈ 0.192 µM); in assay [3], 0.0625 µg/mL (≈ 0.0959 µM); in assay [4], 0.125 µg/mL (≈ 0.192 µM); against Enterococcus faecium, 0.125 µg/mL (≈ 0.192 µM); with Enterococcus faecalis, 32 µg/mL (≈ 49.1 µM). Further, the figures for the minimum inhibitory concentration (MIC) against Escherichia coli and against Pasteurella multocida were 64 µg/mL (≈ 98.2 µM) and 32 µg/mL (≈ 49.1 µM), respectively. Moreover, the ED50 with Staphylococcus aureus [5] worked out at 19.7 mg/kg.
Regarding `C=C[C@]1(C)C[C@@H](OC(=O)CSc2nc(N)c3cc[nH]c3n2)[C@]2(C)[C@H](C)CC[C@]3(CCC(=O)[C@H]32)[C@@H](C)[C@@H]1O`, the MIC against Staphylococcus aureus [1] turned out to be 1 µg/mL (≈ 1.9 µM); in the assay on Staphylococcus aureus [2], 1 µg/mL (≈ 1.9 µM); in assay [3], 1 µg/mL (≈ 1.9 µM); in assay [4] it was 2 µg/mL (≈ 3.8 µM); with Enterococcus faecium, 1 µg/mL (≈ 1.9 µM); against Enterococcus faecalis, 64 µg/mL (≈ 122 µM). For the same compound, the values for the minimal inhibitory concentration (MIC) in the assay on Escherichia coli and in the assay with Pasteurella multocida were > 64 µg/mL and 64 µg/mL (≈ 122 µM), respectively.
With `C=C[C@]1(C)C[C@@H](OC(=O)CSc2nc(NC(=O)CN3CCN(C)CC3)c3cc[nH]c3n2)[C@]2(C)[C@H](C)CC[C@]3(CCC(=O)[C@H]32)[C@@H](C)[C@@H]1O`, the minimal inhibitory concentration (MIC) was determined as 0.125 µg/mL (≈ 0.187 µM) in the assay on Staphylococcus aureus [1]; 1 µg/mL (≈ 1.5 µM) against Staphylococcus aureus [2]; 0.25 µg/mL (≈ 0.375 µM) in assay [3]; 0.5 µg/mL (≈ 0.75 µM) in assay [4]; 0.5 µg/mL (≈ 0.75 µM) against Enterococcus faecium; 64 µg/mL (≈ 96 µM) in the assay on Enterococcus faecalis. Besides, the minimal inhibitory concentration (MIC) was > 64 µg/mL against Escherichia coli and 32 µg/mL (≈ 48 µM) with Pasteurella multocida.
Regarding `C=C[C@]1(C)C[C@@H](OC(=O)CSc2nc(NC(=O)CN3CCC(N(C)C)CC3)c3cc[nH]c3n2)[C@]2(C)[C@H](C)CC[C@]3(CCC(=O)[C@H]32)[C@@H](C)[C@@H]1O`, the MIC against Staphylococcus aureus [1] worked out at 0.5 µg/mL (≈ 0.719 µM); in the assay with Staphylococcus aureus [2], 1 µg/mL (≈ 1.44 µM); in assay [3] it was 0.5 µg/mL (≈ 0.719 µM); in assay [4] it was 0.5 µg/mL (≈ 0.719 µM); in the assay on Enterococcus faecium, 1 µg/mL (≈ 1.44 µM); against Enterococcus faecalis, 64 µg/mL (≈ 92.1 µM). The MIC was > 64 µg/mL in the assay on Escherichia coli and 64 µg/mL (≈ 92.1 µM) in the assay on Pasteurella multocida.
Take `C=C[C@]1(C)C[C@@H](OC(=O)CSc2nc(NC(=O)CNC3CCCCC3)c3cc[nH]c3n2)[C@]2(C)[C@H](C)CC[C@]3(CCC(=O)[C@H]32)[C@@H](C)[C@@H]1O`: the MIC was 0.5 µg/mL (≈ 0.751 µM) against Staphylococcus aureus [1]; 1 µg/mL (≈ 1.5 µM) in the assay with Staphylococcus aureus [2]; 0.5 µg/mL (≈ 0.751 µM) in [3]; 0.5 µg/mL (≈ 0.751 µM) in assay [4]; 0.5 µg/mL (≈ 0.751 µM) against Enterococcus faecium; 64 µg/mL (≈ 96.1 µM) with Enterococcus faecalis. Besides, the MIC in the assay with Escherichia coli was > 64 µg/mL; in the assay with Pasteurella multocida, 64 µg/mL (≈ 96.1 µM).
With `C=C[C@]1(C)C[C@@H](OC(=O)CSc2nc(NC(=O)CN3CCC(N4CCCCC4)CC3)c3cc[nH]c3n2)[C@]2(C)[C@H](C)CC[C@]3(CCC(=O)[C@H]32)[C@@H](C)[C@@H]1O`, the MIC with Staphylococcus aureus [1] turned out to be 0.5 µg/mL (≈ 0.68 µM); with Staphylococcus aureus [2], 0.5 µg/mL (≈ 0.68 µM); in [3], 0.25 µg/mL (≈ 0.34 µM); in assay [4], 0.5 µg/mL (≈ 0.68 µM); with Enterococcus faecium it was 0.0625 µg/mL (≈ 0.085 µM); against Enterococcus faecalis it was 64 µg/mL (≈ 87.1 µM). In addition, the minimal inhibitory concentration (MIC) against Escherichia coli and with Pasteurella multocida was 64 µg/mL (≈ 87.1 µM) in each case.
Consider `C=C[C@]1(C)C[C@@H](OC(=O)CSc2nc(NC(=O)CN3CCC(CO)CC3)c3cc[nH]c3n2)[C@]2(C)[C@H](C)CC[C@]3(CCC(=O)[C@H]32)[C@@H](C)[C@@H]1O`, for which the MIC against Staphylococcus aureus [1] is 0.25 µg/mL (≈ 0.367 µM); in the assay on Staphylococcus aureus [2], 0.25 µg/mL (≈ 0.367 µM); in assay [3], 0.125 µg/mL (≈ 0.183 µM); in assay [4], 0.125 µg/mL (≈ 0.183 µM); in the assay with Enterococcus faecium, 0.25 µg/mL (≈ 0.367 µM); in the assay on Enterococcus faecalis it was 64 µg/mL (≈ 93.9 µM). In addition, the MIC is > 64 µg/mL against Escherichia coli and 64 µg/mL (≈ 93.9 µM) with Pasteurella multocida.
For `C=C[C@]1(C)C[C@@H](OC(=O)CSc2nc(NC(=O)CN3CCN(c4ccccc4)CC3)c3cc[nH]c3n2)[C@]2(C)[C@H](C)CC[C@]3(CCC(=O)[C@H]32)[C@@H](C)[C@@H]1O`, the MIC worked out at 1 µg/mL (≈ 1.37 µM) against Staphylococcus aureus [1]; 1 µg/mL (≈ 1.37 µM) against Staphylococcus aureus [2]; 0.5 µg/mL (≈ 0.686 µM) in assay [3]; 1 µg/mL (≈ 1.37 µM) in assay [4]; 1 µg/mL (≈ 1.37 µM) against Enterococcus faecium; 64 µg/mL (≈ 87.8 µM) in the assay on Enterococcus faecalis. In addition, the minimal inhibitory concentration (MIC) was > 64 µg/mL against Escherichia coli and 64 µg/mL (≈ 87.8 µM) against Pasteurella multocida.
Consider `C=C[C@]1(C)C[C@@H](OC(=O)CSc2nc(NC(=O)CN3CCN(c4ccccn4)CC3)c3cc[nH]c3n2)[C@]2(C)[C@H](C)CC[C@]3(CCC(=O)[C@H]32)[C@@H](C)[C@@H]1O`, for which the minimal inhibitory concentration (MIC) stood at 1 µg/mL (≈ 1.37 µM) in the assay with Staphylococcus aureus [1]; 0.5 µg/mL (≈ 0.685 µM) against Staphylococcus aureus [2]; 0.5 µg/mL (≈ 0.685 µM) in assay [3]; 0.5 µg/mL (≈ 0.685 µM) in assay [4]; 0.25 µg/mL (≈ 0.342 µM) in the assay with Enterococcus faecium; 64 µg/mL (≈ 87.7 µM) against Enterococcus faecalis. In addition, the minimum inhibitory concentration (MIC) in the assay on Escherichia coli and in the assay on Pasteurella multocida was > 64 µg/mL in each case.
Turning to `C=C[C@]1(C)C[C@@H](OC(=O)CSc2nc(NC(=O)CN3CCOCC3)c3cc[nH]c3n2)[C@]2(C)[C@H](C)CC[C@]3(CCC(=O)[C@H]32)[C@@H](C)[C@@H]1O`, the MIC in the assay with Staphylococcus aureus [1] was found to be 0.125 µg/mL (≈ 0.191 µM); against Staphylococcus aureus [2], 0.25 µg/mL (≈ 0.382 µM); in assay [3], 0.25 µg/mL (≈ 0.382 µM); in assay [4] it was 0.25 µg/mL (≈ 0.382 µM); against Enterococcus faecium, 0.25 µg/mL (≈ 0.382 µM); in the assay with Enterococcus faecalis it was 64 µg/mL (≈ 97.9 µM). For the same compound, the minimum inhibitory concentration (MIC) against Escherichia coli is 64 µg/mL (≈ 97.9 µM); in the assay on Pasteurella multocida, 32 µg/mL (≈ 48.9 µM).
With `C=C[C@]1(C)C[C@@H](OC(=O)CSc2nc(NC(=O)CNC3CC3)c3cc[nH]c3n2)[C@]2(C)[C@H](C)CC[C@]3(CCC(=O)[C@H]32)[C@@H](C)[C@@H]1O`, the minimal inhibitory concentration (MIC) against Staphylococcus aureus [1] was found to be 0.125 µg/mL (≈ 0.2 µM); against Staphylococcus aureus [2], 0.25 µg/mL (≈ 0.401 µM); in assay [3], 0.125 µg/mL (≈ 0.2 µM); in [4] it was 0.25 µg/mL (≈ 0.401 µM); with Enterococcus faecium, 0.25 µg/mL (≈ 0.401 µM); with Enterococcus faecalis it was 64 µg/mL (≈ 103 µM). In addition, the minimum inhibitory concentration (MIC) in the assay with Escherichia coli was > 64 µg/mL; in the assay on Pasteurella multocida it was 32 µg/mL (≈ 51.3 µM).
`C=C[C@]1(C)C[C@@H](OC(=O)CSc2nc(NC(=O)CN3CCC(O)CC3)c3cc[nH]c3n2)[C@]2(C)[C@H](C)CC[C@]3(CCC(=O)[C@H]32)[C@@H](C)[C@@H]1O`: the MIC worked out at 2 µg/mL (≈ 2.99 µM) in the assay with Staphylococcus aureus [2], 1 µg/mL (≈ 1.5 µM) in assay [3] and 1 µg/mL (≈ 1.5 µM) in assay [4].
`C=C[C@]1(C)C[C@@H](OC(=O)CSc2nc(NC(=O)CN3CCC(c4ccccc4)CC3)c3cc[nH]c3n2)[C@]2(C)[C@H](C)CC[C@]3(CCC(=O)[C@H]32)[C@@H](C)[C@@H]1O`: the minimum inhibitory concentration (MIC) (against Staphylococcus aureus [1]; in the assay with Staphylococcus aureus [2]; in assay [3]; in assay [4]) was 0.25 µg/mL (≈ 0.343 µM) in each case.
In the case of `C=C[C@]1(C)C[C@@H](OC(=O)CSc2nc(NC(=O)CN3CCNCC3)c3cc[nH]c3n2)[C@]2(C)[C@H](C)CC[C@]3(CCC(=O)[C@H]32)[C@@H](C)[C@@H]1O`, the minimum inhibitory concentration (MIC) in the assay with Staphylococcus aureus [1] turned out to be 2 µg/mL (≈ 3.06 µM); in the assay on Staphylococcus aureus [2], 4 µg/mL (≈ 6.13 µM); in [3], 1 µg/mL (≈ 1.53 µM); in assay [4], 1 µg/mL (≈ 1.53 µM); in the assay with Enterococcus faecium, 1 µg/mL (≈ 1.53 µM); in the assay with Enterococcus faecalis, 64 µg/mL (≈ 98 µM). In addition, the MIC was > 64 µg/mL in the assay with Escherichia coli and 32 µg/mL (≈ 49 µM) in the assay on Pasteurella multocida.

Usually MIC stands for the lowest concentration that inhibits growth of the organism. Broadly, the ED50 is the dose that gives a 50% effect, or the effect in half of the subjects.

Values taken from ChEMBL document CHEMBL4325900, “Antibacterial activity evaluation of synthetic novel pleuromutilin derivatives in vitro and in experimental infection mice” (2019).
